Bioassay records from PubChem.
In the library only some 2.6% were active in any assay of this set; here they are far more common.
PRMT1 inh = PRMT1 (human) inhibition, primary screen; inhibition, % at 2.79 µM; Q99873; recombinant PRMT1, activity-based probe fluorescence polarization; AID 652257; actives 1.3% (n = 370,000);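 active = inhibition above about 21% made by adding two undisclosed values, limit read from the data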
ABHD4 inh = inhibits mouse alpha/beta hydrolase domain 4; Q8VD66; purified mABHD4, FP-Rh probe fluorescence polarization; inhibition, % at 8.92 µM; actives 0.54% (n = 370,000);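 active = inhibition exceeding the mean over every tested compound plus 3 SD, cut at about 30% in these data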
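Test system: mouse ABHD4 enzyme, wild type. Reagent: FP-Rh fluorescent activity-based probe, added after compound pre-incubation. Timing: pre-incubation 45 min, probe exposure 60 min, at 25 °C. Technique: FP readout, ex 525 nm / em 598 nm. Benchmarks: high control S159A mutant with DMSO, low control median of compound wells.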
HTRA1 inh = blocks human HTRA1 serine peptidase | Q92743 | recombinant HTRA1, FP-rhodamine activity-based probe, fluorescence polarization | inhibition, % at 5.96 µM | actives 0.5% (n = 340,000); in the data active = inhibition above about 36%
Target sequence (Q92743 whole entry, looked up): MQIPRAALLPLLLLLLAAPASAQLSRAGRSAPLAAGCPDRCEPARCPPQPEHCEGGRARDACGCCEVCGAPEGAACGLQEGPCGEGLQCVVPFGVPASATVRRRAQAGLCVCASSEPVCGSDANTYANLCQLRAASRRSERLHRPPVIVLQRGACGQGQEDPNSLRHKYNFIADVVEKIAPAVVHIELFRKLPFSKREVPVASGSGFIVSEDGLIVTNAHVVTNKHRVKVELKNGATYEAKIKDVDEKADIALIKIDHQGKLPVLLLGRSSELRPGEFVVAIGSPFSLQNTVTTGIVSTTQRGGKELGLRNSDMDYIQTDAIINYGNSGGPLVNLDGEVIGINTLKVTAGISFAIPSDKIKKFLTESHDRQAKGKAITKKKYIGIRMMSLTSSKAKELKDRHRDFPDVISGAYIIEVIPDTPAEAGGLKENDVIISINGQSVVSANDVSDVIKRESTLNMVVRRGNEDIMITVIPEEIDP
SIAE primary = inhibitors of human sialic acid acetylesterase SIAE; Q9HAT2; SIAE FP-Rh probe binding, fluorescence polarization; inhibition, % at 9.66 µM; actives 0.69% (n = 370,000);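 active = inhibition above a cutoff: mean of compounds within the control limits plus 3 SD of those, cut at about 17% in these data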
TCR CD3 inh = inhibitors of human TCR-CD3 interaction. TAMRA-labeled TCR probe fluorescence, biochemical. inhibition, % at 9.4 µM. actives 0.37% (n = 360,000); in the data active = inhibition above about 19%;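 note: recombinant mutant TCR 2C K166C tagged with TAMRA read by polarization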
SIAE confirm = confirmation of human SIAE inhibitors; shares compounds with SIAE primary; inhibition, % at 9.66 µM; actives 13% (n = 2,300); SIAE FP-Rh activity-based probe, fluorescence polarization;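 active = mean inhibition of the replicates above the hit cutoff set in the primary screen, cut at about 17% in these data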;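 note: inhibitors lower polarization as more probe stays unbound to SIAE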
Hits are given with their value; - = inactive; . = no result given.

SMILES | PRMT1 inh | ABHD4 inh | HTRA1 inh | SIAE primary | TCR CD3 inh | SIAE confirm
CCOc1cc(N(CC)CC)ccc1/C=C(/C#N)c1nc2ccccc2[nH]1 | - | - | - | 27 | - | -
Cc1ccc(NC(=O)c2ncn(CCCNCc3ccccn3)n2)cc1C | - | - | - | - | - | .
Nn1c(SCC(=O)N2CCCC2)nnc1-c1cccs1 | - | - | - | 17 | - | -
CCCCn1c(N)c(N(C(=O)CSc2nnnn2-c2ccccc2)C2CCCC2)c(=O)[nH]c1=O | - | - | - | 22 | - | -
O=c1[nH]c(=S)[nH]c2c1C(C1CCCCC1)OC(C1CCCCC1)C2 (stereo unspecified) | - | - | . | - | - | .
Cn1ccc2c(N3CCCC3)cc3c(c21)C1CCC3O1 (stereo unspecified) | - | - | . | 20 | - | -
COc1ccc(NC(=O)n2ncc3c(C)cccc32)cc1OC | - | - | - | 17 | - | -
CCOC(=O)C1CCN(C(=O)CCC(=O)NNc2nc3ccccc3c3nc(C)nn23)CC1 | - | - | - | - | - | .
C/C(=N\NC(=O)c1cc(C)nc2ccccc12)c1ccco1 | - | - | - | - | - | .
COc1ccc(C(=O)Nc2ccc(N3CCOCC3)cc2)cc1S(=O)(=O)NC1CCCC1 | - | - | - | 17 | - | -
COc1cc(OC)cc(C(=O)/C=C2\Sc3ccccc3N2C)c1 | - | - | - | - | - | .
Nc1ccccc1S(=O)(=O)NCCCCc1ccccc1 | - | - | - | - | - | .
COc1ccc(CCNC(=O)CSc2nnc(CNc3ccc(Cl)cc3)o2)cc1OC | - | - | - | - | - | .
CC[n+]1c(S(=O)(=O)[O-])ccc2ccc(C)cc21 | - | - | - | - | - | .
COc1ccccc1NC(=O)NNC(=O)c1ccncc1 | - | - | - | - | - | .
CN(C)/C=C(\C(=O)c1ccc(Cl)cc1)c1nnnn1-c1ccc(Cl)cc1 | - | - | - | 18 | - | -
COc1ccccc1CNC(=O)CCNC(=O)C1CCN(S(=O)(=O)c2ccccc2)CC1 | - | - | - | - | - | .
CN(C(=O)CSc1nc2sc3c(c2c(=O)n1C)CCC3)C1CCS(=O)(=O)C1 (stereo unspecified) | - | - | - | 19 | - | -
O=C(N1CCN(c2ccccn2)CC1)C(Cl)(Cl)Cl | - | - | - | - | - | .
Cc1nc2c3ccccc3nc(NNC(=O)CCC(=O)N3CCC(C)CC3)n2n1 | - | - | - | 22.6 | - | -
CN(C)c1ccc(NC(=O)CSc2nnc(C3CCCCC3)n2N)cc1 | - | - | - | 20 | - | -
COc1ccc(C/C(C)=N/NC(=O)c2cccnc2)cc1 | - | - | - | 18 | - | -
COc1cc(CNC(=O)c2cc(C(=O)NCc3cc(OC)cc(OC)c3)n(C)n2)cc(OC)c1 | - | - | - | 19.9 | - | -
CCOC(=O)CN1C(=O)S/C(=C\c2ccc(-c3ccc(C(=O)O)c(Cl)c3)o2)C1=O | - | - | - | - | - | .
CCCCN(CC)CCCNC(=O)c1cn(C)c(=O)c2c1c1ccccc1n2C | - | - | - | 19 | - | -
SMILES | PRMT1 inh | ABHD4 inh | HTRA1 inh | SIAE primary | TCR CD3 inh | SIAE confirm
CC(=NNC(=S)N1CCCC1)c1ccccn1 | - | - | - | - | - | .
Cc1occc1C(=O)N/N=C/c1c(O)ccc2ccccc12 | - | - | - | - | - | .
CC(=O)Nc1ccc(OCc2cn(CC(=O)c3ccc(O)cc3)nn2)cc1 | - | - | - | 21.5 | - | -
O=C(O)Cn1c(CCS(=O)(=O)c2ccc(Br)cc2)nc2ccccc21 | - | - | - | 29 | - | -
Cc1nc(SCC(=O)N(CC(C)C)C2CCS(=O)(=O)C2)c2ccccc2n1 (stereo unspecified) | - | - | - | 17 | - | -
O=C(NC(Cc1ccccc1)C(=O)O)/C(=C/c1ccc(Cl)cc1)NC(=O)c1ccccc1 (stereo unspecified) | - | - | - | 17.2 | - | -
C[C@@H]1CN([C@H](C)CO)C(=O)CCCn2cc(nn2)CO[C@H]1CN(C)S(=O)(=O)c1cn(C)cn1 | - | - | . | - | - | .
Nc1ccc2nn(-c3ccccc3)nc2c1 | - | - | - | 19 | - | -
CC(C)c1ccc(N=c2c([N+](=O)[O-])nn(-c3ccc4c(c3)OCCO4)n2O)cc1 | - | - | - | - | - | .
Cc1occc1C(=O)NNC(=S)Nc1cccc([N+](=O)[O-])c1 | - | - | - | 22 | - | -
CN(CC(=O)Nc1c(Cl)cccc1Cl)C(=O)CNC(=O)c1ccc2ccccc2c1 | - | - | - | - | - | .
CN(C)Cc1c(C(C)(C)O)[nH]c2cc(F)ccc12 | - | - | . | - | - | .
Cc1ccc(-c2cc3nc(-c4ccccc4)cc(N4CCC5(CC4)OCCO5)n3n2)cc1 | - | - | - | - | - | .
CN1Cc2c(N3CCOCC3)nc3sc(C#N)c(N)c3c2CC1(C)C | - | - | - | 20 | - | -
Cc1nc(N2CCN(S(=O)(=O)c3ccc(Br)cc3)CC2)c2c(C)c(C)sc2n1 | - | - | - | 18.8 | - | -
Cc1nc2cc(NS(=O)(=O)c3cccc4cccnc34)ccc2s1 | - | - | - | - | - | .
COCc1cccc(-c2csc(C(N)c3ccc(F)c(F)c3)n2)c1 (stereo unspecified) | - | - | . | - | - | .
COc1cc(CNCCN2CCOCC2)ccc1OCc1cccc(Cl)c1 | - | - | - | 17 | - | -
COc1ccc(-c2[nH]c(-c3ccc(SC)cc3)nc2SCC(=O)Nc2nccs2)cc1 | - | - | - | 22 | - | -
CCc1c2c(nc3ccc(OC(=O)N4CCC(N5CCCCC5)CC4)cc13)-c1cc3c(c(=O)n1C2)COC(=O)[C@]3(O)CC | - | - | - | - | - | .
O=C(Nc1ccc(Cl)cc1Cl)c1ccc2c(c1)OCCO2 | - | - | - | - | - | .
COc1ccc(CC(C(=O)Nc2ccc(OC)cc2)c2nn[nH]n2)cc1 (stereo unspecified) | - | - | - | 26 | - | -
O=C(NN=Cc1c(O)ccc2ccccc12)c1ccncc1 | - | - | - | - | - | .
COc1ccc(CC(=O)N2CCN(C(=O)Cc3ccc(OC)cc3)CC2)cc1 | - | - | - | - | - | .
O=C(COC(=O)CSc1ccc([N+](=O)[O-])cc1)NCCc1ccccc1 | - | - | - | - | - | .
Cc1cccc(NC2=C/C(=N/S(=O)(=O)c3cccs3)c3ccccc3C2=O)c1 | - | - | - | - | - | .
CSCC[C@H](NC(=O)[C@@H]1Cc2ccccc2CN1)C(=O)Nc1ccc2c(c1)OCO2 | - | - | - | 17.6 | - | -
Cc1ccccc1-n1ncc2c1CC(C)(C)CC2NC(=O)C1=CC(=O)CC(C)(C)O1 (stereo unspecified) | - | - | - | - | - | .
COc1ccc2c(c1)CC(C(=O)Nc1ccc(Cl)cc1)/C(=N/O)O2 (stereo unspecified) | - | - | - | - | - | .
